ChEMBL document CHEMBL3526070, “Mass balance study of [¹⁴C]eribulin in patients with advanced solid tumors” (Drug Metab Dispos, 2012)

Key:
[1] = Drug excretion in cancer patient urine at 80 uCi, iv administered as bolus infusion for 2 to 5 mins after 312 hrs by liquid scintillation counting; type: ADME, organism-based; conditions: human, in vivo
Procedure, shortened: (§1)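 Patients had one ~2 mg (~80 µCi) 14C-eribulin IV bolus over 2-5 min. Urine was pooled over 6 h periods to 48 h, then every 24 h. All faeces were collected and homogenised. Collection ran to day 8, or longer until daily recovery was <1% of administered activity (faeces up to 312 h). Faeces were solubilised and decolourised, then LSC counted with quench correction, as percentage of administered activity.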

[2] = Drug excretion in cancer patient feces at 80 uCi, iv administered as bolus infusion for 2 to 5 mins after 312 hrs by liquid scintillation counting; type: ADME, organism-based; conditions: human, in vivo; procedure, shortened: as §1
[3] = Drug excretion in cancer patient urine at 80 uCi, iv administered as bolus infusion for 2 to 5 mins after 168 hrs by liquid scintillation counting; type: ADME, organism-based; conditions: human, in vivo; procedure, shortened: as §1
[4] = Drug excretion in cancer patient feces at 80 uCi, iv administered as bolus infusion for 2 to 5 mins after 168 hrs by liquid scintillation counting; type: ADME, organism-based; conditions: human, in vivo; procedure, shortened: as §1
Homo sapiens [5] = assay: Toxicity against cancer patient assessed as mortality at 80 uCi, iv administered as bolus infusion for 2 to 5 mins; type: organism-based; conditions: in vivo
Homo sapiens [6] = assay: Toxicity against cancer patient assessed as severe adverse event at 80 uCi, iv administered as bolus infusion for 2 to 5 mins; type: organism-based; conditions: in vivo
Homo sapiens [7] = assay: Cmax in cancer patient plasma assessed as total radioactivity at 2 mg, iv administered as bolus infusion for 2 to 5 mins by LC-MS/MS analysis/liquid scintillation counting; type: ADME, organism-based; parameters: dose 2 mg, route intravenous; conditions: in vivo
Procedure, shortened: (§2)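 Six patients with advanced solid tumours got one ~2 mg (~80 µCi) 14C-eribulin IV bolus over 2-5 min. Venous blood was drawn into lithium heparin pre-dose, at end of infusion and 5 min-168 h after, then spun 2,000 g, 4 °C, 15 min. Plasma was counted in duplicate by LSC with quench correction. Non-compartmental analysis; dose-normalised values use actual administered dose.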

Homo sapiens [8] = assay: Terminal half life in cancer patient assessed as total radioactivity at 2 mg, iv administered as bolus infusion for 2 to 5 mins by LC-MS/MS analysis/liquid scintillation counting; type: ADME, organism-based; conditions: in vivo; procedure, shortened: as §2
Homo sapiens [9] = assay: AUC (0 to t) in cancer patient assessed as total radioactivity at 2 mg, iv administered as bolus infusion for 2 to 5 mins by LC-MS/MS analysis/liquid scintillation counting; type: ADME, organism-based, Plasma; conditions: in vivo; procedure, shortened: as §2
Homo sapiens [10] = assay: AUC (0 to infinity) in cancer patient assessed as total radioactivity at 2 mg, iv administered as bolus infusion for 2 to 5 mins by LC-MS/MS analysis/liquid scintillation counting; type: ADME, organism-based, Plasma; parameters: dose 2 mg, time infinity, route intravenous; conditions: in vivo; procedure, shortened: as §2
Homo sapiens [11] = assay: Dose-normalized Cmax in cancer patient plasma assessed as total radioactivity at 2 mg, iv administered as bolus infusion for 2 to 5 mins by LC-MS/MS analysis/liquid scintillation counting; type: ADME, organism-based; conditions: in vivo; procedure, shortened: as §2
Homo sapiens [12] = assay: Dose-normalized AUC (0 to t) in cancer patient plasma assessed as total radioactivity at 2 mg, iv administered as bolus infusion for 2 to 5 mins by LC-MS/MS analysis/liquid scintillation counting; type: ADME, organism-based; conditions: in vivo; procedure, shortened: as §2
Homo sapiens [13] = assay: Dose-normalized AUC (0 to infinity) in cancer patient plasma assessed as total radioactivity at 2 mg, iv administered as bolus infusion for 2 to 5 mins by LC-MS/MS analysis/liquid scintillation counting; type: ADME, organism-based; conditions: in vivo; procedure, shortened: as §2
[14] = Clearance in cancer patient at 2 mg, iv administered as bolus infusion for 2 to 5 mins by LC-MS/MS analysis; type: ADME, organism-based; conditions: human, in vivo
Procedure, shortened: (§3)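 Six patients with advanced solid tumours received a single ~2 mg (~80 µCi) 14C-eribulin IV bolus over 2-5 min. Plasma was sampled from pre-dose to 168 h after end of infusion, using lithium-heparin tubes centrifuged at 4 °C. Eribulin was quantified by validated LC-MS/MS (m/z 730→712) and corrected ×2.03 for total eribulin. CL, CLr and Vz came from non-compartmental analysis. Values are mean ± SD, n=6.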

[15] = Renal clearance in cancer patient at 2 mg, iv administered as bolus infusion for 2 to 5 mins by LC-MS/MS analysis; type: ADME, organism-based, Kidney; conditions: human, in vivo; procedure, shortened: as §3
Homo sapiens [16] = assay: Apparent volume of distribution in the terminal phase in cancer patient at 2 mg, iv administered as bolus infusion for 2 to 5 mins by LC-MS/MS analysis; type: ADME, organism-based; conditions: in vivo; procedure, shortened: as §3
Homo sapiens [17] = assay: Dose-normalized Cmax in cancer patient plasma at 2 mg, iv administered as bolus infusion for 2 to 5 mins by LC-MS/MS analysis/liquid scintillation counting; type: ADME, organism-based; conditions: in vivo
Procedure, shortened: (§4)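 Single ~2 mg (~80 µCi) 14C-eribulin IV bolus over 2-5 min in 6 cancer patients; actual doses were 1.75-3.01 mg. Plasma eribulin was measured by LC-MS/MS and total radioactivity by liquid scintillation counting with quench correction. Cmax, AUC0-t and AUC0-∞ came from non-compartmental analysis and were divided by the actual dose. TRA AUC0-∞ used n=5.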

Homo sapiens [18] = assay: Dose-normalized AUC (0 to t) in cancer patient plasma at 2 mg, iv administered as bolus infusion for 2 to 5 mins by LC-MS/MS analysis/liquid scintillation counting; type: ADME, organism-based; conditions: in vivo; procedure, shortened: as §4
Homo sapiens [19] = assay: Dose-normalized AUC (0 to infinity) in cancer patient plasma at 2 mg, iv administered as bolus infusion for 2 to 5 mins by LC-MS/MS analysis/liquid scintillation counting; type: ADME, organism-based; conditions: in vivo; procedure, shortened: as §4
Homo sapiens [20] = assay: Drug excretion in cancer patient treated with [14C]eribulin acetate at 2 mg, iv administered as bolus infusion for 2 to 5 mins after 312 hrs by LC-MS/MS analysis; type: ADME, organism-based; conditions: in vivo
Procedure, shortened: (§5)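 Patients got a ~2 mg (~80 µCi) 14C-eribulin IV bolus over 2-5 min. Urine was collected in 6 h periods to 48 h, then in 24 h periods. All faeces were collected and homogenised until daily recovery was <1% of dose; four patients continued to 312 h. Unchanged eribulin was measured by LC-MS/MS (faeces 0.1–25 µg/g) and total radioactivity by LSC. Results are % of the administered dose, mean ± SD.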

Homo sapiens [21] = assay: Drug excretion in cancer patient treated with [14C]eribulin acetate at 2 mg, iv administered as bolus infusion for 2 to 5 mins after 168 hrs by LC-MS/MS analysis; type: ADME, organism-based; conditions: in vivo; procedure, shortened: as §5
[22] = Terminal half life in breast cancer patient; type: ADME, organism-based; conditions: human, in vivo; read-out: beta t1/2 (converted)
[23] = Drug excretion in patient urine assessed as unchanged compound level at 0.25 to 1.4 mg/m2 administered 1 hr, iv infusion after 72 hrs; type: ADME, organism-based; conditions: human, read-out: Drug excretion
[24] = Drug excretion in patient urine assessed as unchanged compound at 0.25 to 4 mg/m2 administered 1 hr, iv infusion every 21 days after 72 hrs; type: ADME, organism-based; conditions: human, read-out: Drug excretion

With `C=C1C[C@@H]2CC[C@@]34C[C@H]5O[C@H]6[C@@H](O3)[C@H]3O[C@H](CC[C@@H]3O[C@H]6[C@H]5O4)CC(=O)C[C@@H]3[C@@H](OC)[C@@H](C[C@H](O)CN)O[C@H]3C[C@H]3O[C@@H](CC[C@@H]1O2)C[C@@H](C)C3=C.CC(=O)O` as the molecule, how does the Drug excretion [1] read?
The Drug excretion was 8.9%.

What about the Drug excretion [2] of the same molecule?
Its Drug excretion is 81.5%.

And the Drug excretion [3]?
The Drug excretion was 8.9%.

What about the Drug excretion [4] of the same molecule?
Its Drug excretion is 77.6%.

What about the Activity (Homo sapiens [5]) of the same molecule?
The Activity was “Non-toxic”.

And the Activity (Homo sapiens [6])?
Its Activity is “Non-toxic”.

What about the Cmax (Homo sapiens [7]) of the same molecule?
Its Cmax is 449 ng.Eq/ml.

What about the “beta t1/2” value (Homo sapiens [8]) of the same molecule?
The value was 42.3 h.

What about the AUCt (Homo sapiens [9]) of the same molecule?
The AUCt was 568 ng.Eq.hr/ml.

And the AUC (Homo sapiens [10])?
The AUC was 753 ng.Eq.hr/ml.

And the Cmax/dose (Homo sapiens [11])?
Its Cmax/dose is 224 ngequiv/ml/mg.

What about the AUCt/dose (Homo sapiens [12]) of the same molecule?
Its AUCt/dose is 269 ngequiv.hr/ml/mg.

What about the AUC/dose (Homo sapiens [13]) of the same molecule?
Its AUC/dose is 357 ngequiv.hr/ml/mg.

For `C=C1C[C@@H]2CC[C@@]34C[C@H]5O[C@H]6[C@@H](O3)[C@H]3O[C@H](CC[C@@H]3O[C@H]6[C@H]5O4)CC(=O)C[C@@H]3[C@@H](OC)[C@@H](C[C@H](O)CN)O[C@H]3C[C@H]3O[C@@H](CC[C@@H]1O2)C[C@@H](C)C3=C.CS(=O)(=O)O` [ERIBULIN MESYLATE], which clearance [14] is on record?
Its clearance is 65.5 mL/min.

What about the CL renal [15] of the same molecule?
Its CL renal is 5 mL/min.

And the Vz/F (Homo sapiens [16])?
Its Vz/F is 247 L.

What about the Cmax/dose (Homo sapiens [17]) of the same molecule?
Its Cmax/dose is 222 ng/mL/mg.

What about the AUCt/dose (Homo sapiens [18]) of the same molecule?
The AUCt/dose was 301 ng·h/mL/mg.

And the AUC/dose (Homo sapiens [19])?
The AUC/dose was 328 ng·h/mL/mg.

And the Drug excretion (Homo sapiens [20])?
Its Drug excretion is 68.6%.

What about the Drug excretion (Homo sapiens [21]) of the same molecule?
The Drug excretion was 68%.

What about the half-life [22] of the same molecule?
Its half-life is 2160 min.

And the dose excreted at 72 h [23]?
Its dose excreted at 72 h is 5%.

What about the dose excreted at 72 h [24] of the same molecule?
Its dose excreted at 72 h is 7%.
